{"data": "Published values from different studies", "target": "Activin receptor type-1 (ACVR1, Homo sapiens, UniProt Q04771)", "Residues used in one study (Q04771 21-509)": "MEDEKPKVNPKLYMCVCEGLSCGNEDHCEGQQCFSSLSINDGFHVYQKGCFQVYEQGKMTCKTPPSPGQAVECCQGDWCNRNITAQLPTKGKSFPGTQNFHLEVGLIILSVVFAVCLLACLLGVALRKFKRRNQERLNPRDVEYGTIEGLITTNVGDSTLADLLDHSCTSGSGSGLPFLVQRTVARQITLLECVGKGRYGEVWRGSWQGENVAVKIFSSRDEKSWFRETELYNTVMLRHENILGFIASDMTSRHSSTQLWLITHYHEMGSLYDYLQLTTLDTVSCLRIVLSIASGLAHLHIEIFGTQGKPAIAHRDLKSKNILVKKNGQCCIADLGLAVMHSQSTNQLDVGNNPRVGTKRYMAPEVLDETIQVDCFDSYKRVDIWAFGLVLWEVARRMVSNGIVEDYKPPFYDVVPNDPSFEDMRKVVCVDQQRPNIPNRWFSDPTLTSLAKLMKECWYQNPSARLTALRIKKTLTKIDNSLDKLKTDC"}
{"SMILES": "CCC1(CC)NC(=O)c2c(c3ccc(Cl)c(Cl)c3n2C)C1C#N (stereo not drawn)", "observed": "thermal stability", "technique": "DSF", "concentration": "10 µM", "measurement": "ΔTm", "value": "0.2 °C"}
{"SMILES": "CN([C@@H]1CCc2c(CC(=O)O)c3ccccc3n2C1)S(=O)(=O)c1ccc(F)cc1", "observed": "cell-free assay", "technique": "competition with immobilised ligand", "concentration": "1 µM", "measurement": "remaining binding", "value": "100%"}
{"SMILES": "Cn1c2c(c3ccc(Cl)c(Cl)c31)C(C#N)C1(CCNCC1)NC2=O (racemic)", "observed": "thermal stability", "technique": "DSF", "concentration": "10 µM", "measurement": "ΔTm", "value": "-0.1 °C"}
{"SMILES": "Cc1cnc(NC2CCOCC2)nc1-n1cnc(C(=O)NC(CN)c2cc(F)cc(Cl)c2)c1 (stereo not drawn)", "observed": "enzyme activity", "action": "inhibitor", "technique": "radiometric", "concentration": "1 µM", "measurement": "remaining activity", "value": "96%"}
{"SMILES": "O=C(Nc1cnn(-c2csc(C(=O)NC3COC3)c2)c1)Nc1c(F)cccc1Cl", "observed": "enzyme activity", "action": "inhibitor", "concentration": "5 µM", "measurement": "remaining activity", "value": "95.7%"}
{"SMILES": "Cn1cc(Cl)c2c(Oc3c(F)cc(Nc4cc(Cl)nc(N)n4)cc3F)ccnc21", "observed": "cell-free assay", "technique": "competition with immobilised ligand", "concentration": "0.1 µM", "measurement": "remaining binding", "value": "85%"}
{"SMILES": "O=C1NC(=O)c2cc(Nc3ccc(F)cc3)c(Nc3ccc(F)cc3)cc21", "observed": "cell-free assay", "concentration": "0.5 µM", "measurement": "remaining signal", "value": "92.3%"}
{"SMILES": "Cn1c2c(Cl)c(Cl)ccc2c2cn[nH]c(=O)c21", "observed": "thermal stability", "technique": "DSF", "concentration": "10 µM", "measurement": "ΔTm", "value": "3.3 °C"}
{"SMILES": "O=C1Nc2ccc(Cl)cc2C1=Cc1cc(Cl)c(O)c(Cl)c1", "observed": "cell-free assay", "concentration": "0.5 µM", "measurement": "remaining signal", "value": "130%"}
{"SMILES": "O=C(NS(=O)(=O)c1ccc(NCC2CCOCC2)c([N+](=O)[O-])c1)c1ccc(N2CCN(Cc3ccc(C(F)(F)F)cc3-c3ccc(Cl)cc3)CC2)cc1Oc1cnc2[nH]ccc2c1", "observed": "cell-free assay", "technique": "competition with immobilised ligand", "concentration": "1 µM", "measurement": "remaining binding", "value": "89%"}
{"SMILES": "Clc1ccc(Nc2nnc(Cc3ccncc3)c3ccccc23)cc1", "observed": "cell-free assay", "concentration": "0.5 µM", "measurement": "remaining signal", "value": "96.1%"}
{"SMILES": "Cc1ccc(NC(=O)c2ccc(C)c(C(F)(F)F)c2)cc1C#Cc1nn(C2CCC(O)CC2)c2ncnc(N)c12 (stereo not drawn)", "observed": "cell-free assay", "concentration": "10 µM", "measurement": "remaining signal", "value": "77%"}
{"SMILES": "CC(C)(O)[C@H]1CC[C@H](Nc2ccc3ncc(-c4cccc(C(F)(F)F)c4)n3n2)CC1", "observed": "enzyme activity", "action": "inhibitor", "concentration": "1 µM", "measurement": "remaining activity", "value": "28.2%"}
{"SMILES": "Cn1c2c(c3ccc(Cl)c(Cl)c31)C(C#N)C1(CCCC1)NC2=O (stereo not drawn)", "observed": "thermal stability", "technique": "DSF", "concentration": "10 µM", "measurement": "ΔTm", "value": "-0.2 °C"}
{"SMILES": "CC(C)(C)c1nc2c(s1)c1nc(N)ncc1c1ccc(NS(=O)(=O)c3c(F)cccc3F)c(F)c12", "observed": "enzyme activity", "action": "inhibitor", "technique": "radiometric", "concentration": "1 µM", "measurement": "remaining activity", "value": "79%"}
{"SMILES": "O=C(O)[C@H]1[C@H](Cn2nnc3ccccc3c2=O)CC[C@@H]1C(=O)c1ccc(OCCC2CCOCC2)cc1", "observed": "cell-free assay", "technique": "competition with immobilised ligand", "concentration": "1 µM", "measurement": "remaining binding", "value": "100%"}
{"SMILES": "CN1CC(Oc2cnc(C#N)cc2-c2ccn3nc(NC(=O)C4CC4)cc3c2)C1", "observed": "enzyme activity", "action": "inhibitor", "concentration": "1 µM", "measurement": "inhibition", "value": "-8%"}
{"SMILES": "COc1cc(-c2cn(C3CCc4ccccc4N(CC(F)(F)F)C3=O)nn2)ccc1-n1ccc(C)n1 (stereo not drawn)", "observed": "cell-free assay", "technique": "competition with immobilised ligand", "concentration": "1 µM", "measurement": "remaining binding", "value": "100%"}
{"SMILES": "N#CC1c2c([nH]c3c(Cl)c(Cl)ccc23)C(=O)NC12CCCCC2 (racemic)", "observed": "thermal stability", "technique": "DSF", "concentration": "10 µM", "measurement": "ΔTm", "value": "0.1 °C"}
{"SMILES": "Nc1cnc(N2CCc3cc(S(=O)(=O)Nc4c(F)cc(Cl)cc4F)cc(N4CCCC4=O)c32)nc1", "observed": "cell-free assay", "technique": "competition with immobilised ligand", "concentration": "1 µM", "measurement": "remaining binding", "value": "100%"}
{"SMILES": "Cc1ccc(C(=O)Nc2ccc(CN3CCN(C)CC3)c(C(F)(F)F)c2)cc1C#Cc1cnc2cccnn12", "observed": "cell-free assay", "concentration": "23.5 nM", "measurement": "remaining signal", "value": "100%"}
